Reference: ChEMBL document CHEMBL5149972, “Novel Antimalarial Tetrazoles and Amides Active against the Hemoglobin Degradation Pathway in Plasmodium falciparum” (J Med Chem, 2021)
Converted amounts (≈) assume the structure as drawn.

Experiments:
Plasmodium falciparum [1] = test: Antiplasmodial activity against chloroquine and pyrimethamine resistant Plasmodium falciparum K1 infected in human RBC assessed as parasite growth inhibition incubated for 72 hrs by SYBR Green dye based fluorescence assay; type: functional, organism-based; settings: K1, Erythrocyte
[2] = Kinetic solubility of compound in PBS at pH 6.5 by HPLC analysis; type: physicochemical; settings: read-out: Kinetic_solubility
Plasmodium falciparum [3] = test: Antiplasmodial activity against chloroquine and piperaquine resistant Plasmodium falciparum Dd2-M343L mutant replaced with endogenous pfcrt locus with the recombinant Dd2 sequence and the PPQ resistance-conferring M343L at endogenous pfcrt Dd2 locus infected in human RBC assessed as parasite growth inhibition incubated for 72 hrs by SYBR Green dye based fluorescence assay; type: functional, organism-based; settings: Erythrocyte
Outline: (§1)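 Gene-edited Dd2 lines with the endogenous pfcrt locus replaced by zinc-finger nuclease editing. Concentration-response curves run with technical duplicates at each concentration; values are the average of two biological replicates, with std dev given where more replicates were collected.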

Plasmodium falciparum [4] = test: Antiplasmodial activity against Plasmodium falciparum mature stage V gametocyte assessed as inhibition of female gametocyte formation by luciferase reporter assay; type: functional, organism-based
Plasmodium falciparum [5] = test: Antiplasmodial activity against lab-derived KAF156 resistant Plasmodium falciparum Dd2-Pfcarl mutant infected in human RBC assessed as parasite growth inhibition incubated for 72 hrs by SYBR Green dye based fluorescence assay; type: functional, organism-based; settings: Erythrocyte
Plasmodium falciparum [6] = test: Antiplasmodial activity against lab-derived MMV390048 resistant Plasmodium falciparum Dd2-Pfpi4K mutant infected in human RBC assessed as parasite growth inhibition incubated for 72 hrs by SYBR Green dye based fluorescence assay; type: functional, organism-based; settings: Erythrocyte
Plasmodium falciparum [7] = test: Antiplasmodial activity against Rac-N-(Pyridin-3-yl(1-(o-tolyl)-1H-tetrazol-5-yl)methyl)-N-(3-(trifluoromethyl)benzyl)Cyclopropanamine resistant Plasmodium falciparum 3D7 clone F2-A11 ring-stage parasite assessed as parasite growth inhibition incubated for 72 hrs by SYBR Green and MitoTracker Deep Red FM dye based flow cytometry; type: functional, organism-based
Outline: (§2)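 Clonal 3D7-A10 lines recovered after single-step selection; ring stages at 0.2% parasitemia, 1% hematocrit in RPMI-1640 with 0.5% Albumax. 72 h exposure to a 10-point 2-fold dilution series in duplicate with DMSO controls, final DMSO <0.5%. Survival read by flow cytometry, SYBR Green as nuclear stain and MitoTracker Deep Red FM as vital dye. EC₅₀ and EC₉₀ reported with fold shift relative to parental 3D7-A10.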

Plasmodium falciparum [8] = test: Antiplasmodial activity against lab-derived DSM265 resistant Plasmodium falciparum Dd2-PfDHODH mutant infected in human RBC assessed as parasite growth inhibition incubated for 72 hrs by SYBR Green dye based fluorescence assay; type: functional, organism-based; settings: Erythrocyte
[9] = Kinetic solubility of compound in PBS at pH 2 by HPLC analysis; type: physicochemical; settings: read-out: Kinetic_solubility
Plasmodium falciparum [10] = test: Antiplasmodial activity against drug resistant Plasmodium falciparum Dd2 infected in human RBC assessed as parasite growth inhibition incubated for 72 hrs by SYBR Green dye based fluorescence assay; type: functional, organism-based; settings: Plasmodium falciparum, Dd2, Erythrocyte, 72 h
Outline: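 Blood-stage cultures at 2% hematocrit, human O+ RBCs, RPMI 1640 + 25 mM HEPES, 0.5% Albumax-I, 23 mM bicarbonate, 92 μM hypoxanthine. Start at 0.5% parasitemia; 72 h at 37°C, 5% CO₂; freeze-thaw, then SYBR Green in saponin/Triton lysis buffer, 4 h RT dark; fluorescence ex 485/em 535 nm. 10-point curves, technical duplicates or triplicates, final 0.5% DMSO; four-parameter fit gives EC₅₀; mean ± std dev of biological replicates.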

Plasmodium falciparum [11] = test: Antiplasmodial activity against chloroquine resistant Plasmodium falciparum Dd2-Dd2 mutant replaced with recombinant Dd2 sequence at endogenous pfcrt Dd2 locus infected in human RBC assessed as parasite growth inhibition incubated for 72 hrs by SYBR Green dye based fluorescence assay; type: functional, organism-based; settings: Erythrocyte; outline: as §1
Plasmodium berghei = test: Antiplasmodial activity against liver stage Plasmodium berghei ANKA expressing GFP-Luc-SMCO infected in human HepG2-A16-CD81EGFP cells assessed as reduction in liver-stage development of luciferase-expressing parasite by luciferase reporter gene based bioluminescence assay; type: functional, organism-based
Outline: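 Pb-Luc (P. berghei ANKA-GFP-Luc-SMCON) sporozoites infect HepG2-A16-CD81EGFP cells in phenol red-free DMEM with 5% FBS, glutamine, penicillin/streptomycin; compounds scored for blocking liver-stage development by luciferase signal.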

Plasmodium falciparum [12] = test: Antiplasmodial activity against Rac-N-(Pyridin-3-yl(1-(o-tolyl)-1H-tetrazol-5-yl)methyl)-N-(3-(trifluoromethyl)benzyl)Cyclopropanamine resistant Plasmodium falciparum 3D7 clone F1-E4 ring-stage parasite assessed as parasite growth inhibition incubated for 72 hrs by SYBR Green and MitoTracker Deep Red FM dye based flow cytometry; type: functional, organism-based; outline: as §2
Plasmodium falciparum [13] = test: Antiplasmodial activity against chloroquine and pyrimethamine resistant Plasmodium falciparum Dd2 infected in human RBC assessed as parasite growth inhibition incubated for 72 hrs by SYBR Green dye based fluorescence assay; type: functional, organism-based; settings: Dd2, Erythrocyte
Outline: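 O+ human RBCs at 2% hematocrit and 0.5% starting parasitemia, in RPMI 1640 with 25 mM HEPES, 0.5% Albumax-I, bicarbonate and hypoxanthine. Serial dilutions in triplicate, 0.5% DMSO final, 72 h at 37°C, 5% CO2. Frozen at −80°C, lysed with SYBR Green in saponin/Triton buffer for 4 h in the dark. Ex 485/em 535 nm. EC50 from four-parameter fit; biphasic fit where curves were biphasic.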

Plasmodium falciparum [14] = test: Antiplasmodial activity against Plasmodium falciparum mature stage V gametocyte assessed as inhibition of male gametocyte formation by luciferase reporter assay; type: functional, organism-based
Plasmodium falciparum [15] = test: Antiplasmodial activity against Plasmodium falciparum NF54 infected in human RBC assessed as parasite growth inhibition incubated for 72 hrs by SYBR Green dye based fluorescence assay; type: functional, organism-based; settings: NF54, Erythrocyte
Plasmodium falciparum [16] = test: Antiplasmodial activity against Rac-N-(Pyridin-3-yl(1-(o-tolyl)-1H-tetrazol-5-yl)methyl)-N-(3-(trifluoromethyl)benzyl)Cyclopropanamine resistant Plasmodium falciparum 3D7 clone F1-C1 ring-stage parasite assessed as parasite growth inhibition incubated for 72 hrs by SYBR Green and MitoTracker Deep Red FM dye based flow cytometry; type: functional, organism-based; outline: as §2
Plasmodium falciparum [17] = test: Antiplasmodial activity against chloroquine, atovaquone and pyrimethamine resistant Plasmodium falciparum TM90C2B infected in human RBC assessed as parasite growth inhibition incubated for 72 hrs by SYBR Green dye based fluorescence assay; type: functional, organism-based; settings: Erythrocyte
Plasmodium falciparum [18] = test: Antiplasmodial activity against Rac-N-(Pyridin-3-yl(1-(o-tolyl)-1H-tetrazol-5-yl)methyl)-N-(3-(trifluoromethyl)benzyl)Cyclopropanamine resistant Plasmodium falciparum 3D7 clone F1-B6 ring-stage parasite assessed as parasite growth inhibition incubated for 72 hrs by SYBR Green and MitoTracker Deep Red FM dye based flow cytometry; type: functional, organism-based; outline: as §2
Hemozoin = test: Inhibition of Beta-hematin assessed as bis-pyridyl-Fe(III)PPIX complex formation incubated for 5 hrs by NP40 detergent-mediated colorimetric assay
Plasmodium falciparum [19] = test: Antiplasmodial activity against piperaquine and pyrimethamine resistant Plasmodium falciparum RF12 infected in human RBC assessed as parasite growth inhibition incubated for 72 hrs by SYBR Green dye based fluorescence assay; type: functional, organism-based; settings: RF12, Erythrocyte

Work on Cc1ccccc1-n1nnnc1C(c1cccnc1)N(Cc1cccc(C(F)(F)F)c1)C1CC1 (racemic) yielded an EC50 (Plasmodium falciparum [1]) of 360 nM, a solubility kinetic [2] of 1.5 µg/mL (≈ 3.23 µM) and an EC50 (Plasmodium falciparum [3]) of 38000 nM. The EC50 (Plasmodium falciparum [4]) was > 25000 nM, the EC50 (Plasmodium falciparum [5]) was 650 nM and the EC50 (Plasmodium falciparum [6]) was 750 nM. It also gave an EC50 (Plasmodium falciparum [7]; 3D7 clone F2-A11, 72 h) of 670 nM, an EC90 (Plasmodium falciparum [7]; 3D7 clone F2-A11, time 72 hrs) of 1300 nM and an EC50 (Plasmodium falciparum [8]) of 800 nM. It also gave a solubility kinetic [9] of 12 µg/mL (≈ 25.8 µM), an EC50 (Plasmodium falciparum [10]) of 540 nM and an EC50 (Plasmodium falciparum [11]) of 450 nM. The EC50 (Plasmodium berghei) was 7300 nM, the EC50 (Plasmodium falciparum [12]; 3D7 clone F1-E4, 72 h) was 740 nM and the EC90 (Plasmodium falciparum [12]; 3D7 clone F1-E4, time 72 hrs) was 1500 nM. The EC50 (Plasmodium falciparum [13]) was 540 nM, the EC50 (Plasmodium falciparum [14]) was > 25000 nM and the EC50 (Plasmodium falciparum [15]) was 480 nM. For the same compound, the EC50 (Plasmodium falciparum [16]; 3D7 clone F1-C1, 72 h) was 540 nM, the EC90 (Plasmodium falciparum [16]; 3D7 clone F1-C1, time 72 hrs) was 1000 nM and the EC50 (Plasmodium falciparum [17]) was 460 nM. For the same compound, the EC50 (Plasmodium falciparum [18]; 3D7 clone F1-B6, 72 h) was 550 nM, the EC90 (Plasmodium falciparum [18]; 3D7 clone F1-B6, time 72 hrs) was 1100 nM and the IC50 (Hemozoin) was 76000 nM. The EC50 (Plasmodium falciparum [19]) was 610 nM.
